High-throughput results: PubChem, several laboratories
HTR2A ag = mouse HTR2A agonism via beta-arrestin recruitment; P35363; CHO-K1 mHTR2A beta-arrestin complementation, luminescence; percent of 30 µM serotonin response; activation, % at 7.6 µM; actives 0.66% (n = 360,000); AID 624169;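 active = activation above a run cutoff, the mean activation of all tested compounds plus 3 SD, cut at about 14% in these data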;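 also: 0% = plate median of compound wells and 100% = 30 µM serotonin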
Target sequence (P35363 whole entry, looked up): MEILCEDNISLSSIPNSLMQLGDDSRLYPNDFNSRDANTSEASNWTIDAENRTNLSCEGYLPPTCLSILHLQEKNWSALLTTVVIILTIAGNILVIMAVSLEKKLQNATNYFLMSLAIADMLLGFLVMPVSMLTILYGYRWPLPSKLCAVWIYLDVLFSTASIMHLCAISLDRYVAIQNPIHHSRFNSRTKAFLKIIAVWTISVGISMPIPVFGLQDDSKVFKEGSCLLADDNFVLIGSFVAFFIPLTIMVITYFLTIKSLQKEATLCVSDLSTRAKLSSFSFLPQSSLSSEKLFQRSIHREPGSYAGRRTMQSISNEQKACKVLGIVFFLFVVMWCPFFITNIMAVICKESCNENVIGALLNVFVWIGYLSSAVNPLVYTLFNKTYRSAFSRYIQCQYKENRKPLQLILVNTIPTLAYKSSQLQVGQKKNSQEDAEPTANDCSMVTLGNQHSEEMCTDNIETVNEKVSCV
JMJD2C inh = inhibitors of human GASC-1 (JMJD2C) demethylase; actives 0.069% (n = 330,000); inhibition, % at 2.35 µM; Q9H3R0; AID 2099; GST-JMJD2C(1-420) H3K9me3 demethylation, DELFIA europium;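 active = more than half of a compound's replicate wells show inhibition beyond 50%, single wells judged on their own value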;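 also: signal counts dimethyl H3K9 product captured on neutravidin plate; 0% = median of DMSO wells and 100% = 0.3 times that DMSO median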
PP5 primary = blocks human protein phosphatase 5 activity. actives 0.18% (n = 320,000). purified PP5c, OMFP substrate fluorescence. inhibition, % at 6.7 µM;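 active = inhibition above the campaign's mean inhibition across all tested compounds plus 3 SD, cut at about 9.5% in these data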;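 also: 0% = DMSO only and 100% = 100 µM cantharidin control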
T cell HTS = T cell immune modulators affecting CD8 T cell-vesicle binding; response (vesicle binding), % at 7 µM; AID 2052; actives 0.068% (n = 330,000); 2C CD8+ T cell-vesicle binding, flow cytometry; hits give low values;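 active = response, share of CD8 T cells binding vesicles, and their 90th percentile fluorescence all below set limits, cut at about 80% in these data, passing the limit was not always enough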;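 also: values below 100% mean blocked vesicle binding to the CD8+ T cells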
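Also added: QL9-peptide-loaded Drosophila micro-vesicles bearing Ld, ICAM-1 and B7-1; Test system: purified 2C TCR transgenic mouse naive CD8+ T cells; Measured by: cytometric PE anti-B7-1 and Alexa647 anti-CD8 signals after 1% paraformaldehyde fixation; Timing: binding step 1.5 h, 37 °C, antibody labelling 20 min, ice.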
PP1 counter = PP1-alpha (human) inhibition in PP5 counter-screen; purified PP1alpha, OMFP fluorescence; inhibition, % at 6.7 µM; P62136; AID 2235; actives 0.9% (n = 320,000);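 active = inhibition above the mean inhibition of all tested compounds plus 3 SD, computed separately for each screening campaign, cut at about 15% in these data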
MOR ag counter = counter-screen for mouse HTR2A agonists: human mu opioid receptor agonists; U2OS OPRM1 beta-arrestin PathHunter, luminescence; DMSO 0%, DAMGO 9.3 µM 100%; actives 5.3% (n = 2,300); activation, % at 9.3 µM; AID 624380; shares compounds with HTR2A ag;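 active = mean activation above the mean of DMSO-only wells plus 3 SD, cut at about 0.5% in these data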
HTR2A ag conf = confirmation of mouse HTR2A serotonin receptor agonists. shares compounds with HTR2A ag. actives 19% (n = 2,300). activation, % at 7.6 µM. AID 624381. CHO-K1 PathHunter beta-arrestin recruitment, luminescence; DMSO 0%, 30 µM serotonin 100%;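 active = mean activation across triplicates above the hit threshold derived in the original primary screen, cut at about 15% in these data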
* marks the source's active call; other numbers are inactive results. A selection: hits, their analogues and other compounds. The true share with any hit is near 1.7%.

`COc1ccc(C(=O)NCc2ccccc2CN2CCCC2)cc1S(=O)(=O)Nc1ccc(C)cc1` gave HTR2A ag -3, JMJD2C inh 4, PP5 primary 4, T cell HTS 147 and PP1 counter 0.
For O=C(NC1CCCCC1)C(c1ccc(C(F)(F)F)cc1)n1c(=O)c(-c2cc3ccccc3[nH]2)nc2ccccc21 (configuration not stated) the results were HTR2A ag -3.
Cc1ccc(S(=O)(=O)NC2=NCN(CCN3CCOCC3)CN2)cc1 was read as HTR2A ag 17*, JMJD2C inh 3, PP5 primary -1, T cell HTS 430, PP1 counter -1, MOR ag counter -1 and HTR2A ag conf -3.
CN(C(=O)CSC1=NCCS1)c1ccccc1 was read as HTR2A ag 15*, JMJD2C inh -5, PP5 primary -1, T cell HTS 441, PP1 counter -6, MOR ag counter 0.9* and HTR2A ag conf 0.
Screening O=c1cc(C(F)(F)F)nc(SCc2cccc3ccccc23)[nH]1 returned HTR2A ag 18*, JMJD2C inh -1, PP5 primary 1, T cell HTS 203, PP1 counter 6, MOR ag counter -1 and HTR2A ag conf 5.
For COc1ccc(-c2nc(CS(=O)CC(=O)NCc3ccc(F)cc3)c(C)o2)cc1 (configuration not stated) the results were HTR2A ag 3, JMJD2C inh -19, PP5 primary 4, T cell HTS 680 and PP1 counter 0.
For COc1ccc(-n2nc3c(c2NC(=O)CCl)CSC3)cc1 the results were HTR2A ag -6, JMJD2C inh 2, PP5 primary -1, T cell HTS 252 and PP1 counter -4.
`O=C(CNC(=O)c1ccc(Br)o1)NNC(=O)c1ccccc1O` gave HTR2A ag 17*, JMJD2C inh 0, PP5 primary 0, T cell HTS 333, PP1 counter -8, MOR ag counter -1 and HTR2A ag conf -4.
Screening CC1C/C(=N\NC(=S)NCc2ccccc2)CC(C)(C)C1 (configuration not stated) returned HTR2A ag -2, JMJD2C inh 4, PP5 primary 8, T cell HTS 528 and PP1 counter -1.
`CSc1ncc(CNc2cc([N+](=O)[O-])ccc2C)c(N)n1` gave HTR2A ag 2, JMJD2C inh -3, PP5 primary 3 and PP1 counter -2.
CCOC(=O)C1=C(CSc2nccn2C)NC(=O)NC1c1cc(C)ccc1C (configuration not stated) was read as HTR2A ag 0, JMJD2C inh 2, PP5 primary -1, T cell HTS 433 and PP1 counter -3.
Screening O=S(=O)(NC1=NCCCCC1)c1ccc(F)cc1F returned HTR2A ag 3, JMJD2C inh 8 and T cell HTS 347.
COc1ccccc1Nc1nnc(SCC(=O)N2CC(=O)Nc3ccccc32)s1 was read as HTR2A ag 18*, JMJD2C inh 5, PP5 primary 1, T cell HTS 230, PP1 counter 0, MOR ag counter -1 and HTR2A ag conf -4.
Screening Cc1ccc(C(C)C)c(OCC(=O)OCC(=O)NC2CCS(=O)(=O)C2)c1 (configuration not stated) returned HTR2A ag 5, JMJD2C inh 2, PP5 primary 0, T cell HTS 220 and PP1 counter -4.
O=C(CCc1ccccc1)Nc1nnc(-c2ccc3c(c2)OCCO3)o1 was read as HTR2A ag 8, JMJD2C inh 0, PP5 primary 2, T cell HTS 388 and PP1 counter 4.
`COc1ccc(Cn2cc(C(=O)O)c(=O)c3ccccc32)cc1` gave HTR2A ag 1, JMJD2C inh 21, PP5 primary 2, T cell HTS 350 and PP1 counter -2.
Screening CCn1cc(C(=O)NCCc2ccc(OC)cc2)c(=O)c2ccc(C)nc21 returned HTR2A ag -3, JMJD2C inh -7, PP5 primary 2, T cell HTS 368 and PP1 counter 2.
`CN(Cc1ccccc1)CC(O)COc1ccc(CNCCOc2cccnc2)cc1` (configuration not stated) gave HTR2A ag 18*, JMJD2C inh 9, PP5 primary 1, T cell HTS 316, PP1 counter -6, MOR ag counter -1 and HTR2A ag conf 38*.
CCCNCC1C(Oc2ccc(Cl)cc2Cl)C(=O)N1c1cccc(C)c1C (configuration not stated) was read as HTR2A ag 17*, JMJD2C inh 9, PP5 primary 4, T cell HTS 200, PP1 counter 6, MOR ag counter 0 and HTR2A ag conf 8.
Cc1c(C#N)c2ccccc2n1CC(=O)NC(C)c1ccccc1 (configuration not stated) was read as HTR2A ag 4, JMJD2C inh 4, PP5 primary 1, T cell HTS 281 and PP1 counter 0.
For Cc1cc(C)c(OCCCNCc2ccccc2)c(Br)c1 the results were HTR2A ag 20*, JMJD2C inh -10, PP5 primary 2, T cell HTS 205, PP1 counter -2, MOR ag counter 0 and HTR2A ag conf 4.
CC(=O)c1ccc(NC(=O)C(C)O/N=C(\N)c2ccccc2)cc1 (configuration not stated) was read as HTR2A ag 15*, JMJD2C inh -5, T cell HTS 219, MOR ag counter -1 and HTR2A ag conf -4.
For CCCCNC(=O)C1C(c2ccc(OC)cc2)=Nc2ccccc2N1C(=O)c1ccncc1 (configuration not stated) the results were HTR2A ag 0.
For O=C(O)C1=CCNCC1 the results were HTR2A ag 18*, JMJD2C inh -3, PP5 primary 2, T cell HTS 260, PP1 counter -1, MOR ag counter -1 and HTR2A ag conf 2.
Screening C/C(=N\Nc1ccc(S(=O)(=O)Nc2ccccc2)cc1[N+](=O)[O-])c1ccncc1 returned JMJD2C inh 4, PP5 primary -2, T cell HTS 274 and PP1 counter -3.
